Assay results published in ChEMBL document CHEMBL3124843, “Synthesis, cytostatic, antimicrobial, and anti-HCV activity of 6-substituted 7-(het)aryl-7-deazapurine ribonucleosides” (J Med Chem, 2014).
Calls of active or inactive are those of the source.

How the values were obtained:
[1] = test system: Escherichia coli; experiment: Antibacterial activity against Escherichia coli CCM 3954 after 24 hrs; assay type: functional, organism-based
[2] = test system: K562; experiment: Cytostatic activity against paclitaxel-resistant human K562 cells after 72 hrs by MTT assay; assay type: functional, cell-based; settings: K562, 72 h
Method in brief: (§1)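 IC50 is the concentration that cuts cell growth by 50%, read by quantitative metabolic MTT staining after a 3-day treatment. The resistant sublines were made by raising the concentration of the cytotoxic drug step by step. CEM-DNR-bulk (daunorubicin-selected) stably overexpresses mrp-1. K562-TAX (paclitaxel-selected) expresses only mdr-1. HCT116p53−/− carries null p53 alleles. BJ and MRC-5 are nonmalignant fibroblasts.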

[3] = test system: Pichia kudriavzevii; experiment: Antifungal activity against Candida crusei after 48 hrs; assay type: functional, organism-based
[4] = test system: HepG2; experiment: Antiproliferative activity against human HepG2 cells after 72 hrs by XTT assay; assay type: functional, cell-based; settings: HepG2, 72 h
[5] = test system: MRC5; experiment: Cytostatic activity against human MRC5 cells after 72 hrs by MTT assay; assay type: ADME, cell-based; settings: MRC5, 72 h; method in brief: as §1
[6] = test system: BJ; experiment: Cytostatic activity against human BJ cells after 72 hrs by MTT assay; assay type: ADME, cell-based; method in brief: as §1
[7] = test system: HCT-116; experiment: Cytostatic activity against p53-deficient human HCT116 cells after 72 hrs by MTT assay; assay type: functional, cell-based; settings: HCT-116, 72 h; method in brief: as §1
[8] = test system: Pseudomonas aeruginosa; experiment: Antibacterial activity against multi-resistant Pseudomonas aeruginosa A/16575 after 24 hrs; assay type: functional, organism-based
[9] = Antiproliferative activity against human HeLaS3 cells after 72 hrs by XTT assay; assay type: functional, cell-based; settings: HeLa S3, 72 h
Method in brief: (§2)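 Antiproliferative test on HL-60 promyelocytic leukemia and HeLa S3 cervical carcinoma cells growing in liquid suspension.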

[10] = test system: Hepatitis C virus; experiment: Antiviral activity against Hepatitis C virus subtype 1b infected in human HuH7 cells; assay type: functional, organism-based, Hepacivirus hominis; settings: genotype 1b, Huh-7
[11] = Cytotoxicity against human HuH7 cells infected with Hepatitis C virus subtype 1b; assay type: cell-based, Huh-7
[12] = test system: HL-60; experiment: Antiproliferative activity against human HL60 cells after 72 hrs by XTT assay; assay type: functional, cell-based; settings: HL-60, 72 h; method in brief: as §2
[13] = test system: Pseudomonas aeruginosa; experiment: Antibacterial activity against Pseudomonas aeruginosa CCM 3955 after 24 hrs; assay type: functional, organism-based
[14] = test system: K562; experiment: Cytostatic activity against human K562 cells after 72 hrs by MTT assay; assay type: functional, cell-based; settings: K562, 72 h; method in brief: as §1
[15] = test system: Enterococcus faecalis; experiment: Antibacterial activity against Enterococcus faecalis CCM 4224 after 24 hrs; assay type: functional, organism-based
[16] = test system: Staphylococcus aureus; experiment: Antibacterial activity against methicillin-resistant Staphylococcus aureus MRSA 4591 after 24 hrs; assay type: functional, organism-based
[17] = test system: HCT-116; experiment: Cytostatic activity against human HCT116 cells after 72 hrs by MTT assay; assay type: functional, cell-based; settings: HCT-116, 72 h; method in brief: as §1
[18] = test system: Hepatitis C virus; experiment: Antiviral activity against Hepatitis C virus subtype 2a infected in human HuH7 cells; assay type: functional, organism-based, Hepacivirus hominis; settings: genotype 2a, Huh-7
[19] = test system: Candida albicans; experiment: Antifungal activity against Candida albicans after 48 hrs; assay type: functional, organism-based
[20] = test system: Candida parapsilosis; experiment: Antifungal activity against Candida parapsilosis after 48 hrs; assay type: functional, organism-based
[21] = test system: CCRF-CEM; experiment: Cytostatic activity against human CCRF-CEM cells after 72 hrs by MTT assay; assay type: functional, cell-based; method in brief: as §1
[22] = test system: Staphylococcus aureus; experiment: Antibacterial activity against Staphylococcus aureus CCM 3953 after 24 hrs; assay type: functional, organism-based
[23] = test system: Escherichia coli; experiment: Antibacterial activity against multi-resistant Escherichia coli C/16702 after 24 hrs; assay type: functional, organism-based
[24] = test system: A549; experiment: Cytostatic activity against human A549 cells after 72 hrs by MTT assay; assay type: functional, cell-based; settings: A549, 72 h; method in brief: as §1
[25] = Cytotoxicity against human HuH7 cells infected with Hepatitis C virus subtype 2a; assay type: cell-based, Huh-7
[26] = test system: Staphylococcus haemolyticus; experiment: Antibacterial activity against methicillin-resistant Staphylococcus haemolyticus A/16568 after 24 hrs; assay type: functional, organism-based
[27] = test system: Candida tropicalis; experiment: Antifungal activity against Candida tropicalis after 48 hrs; assay type: functional, organism-based
[28] = Cytostatic activity against human CEM-DNR-bulk cells after 72 hrs by MTT assay; assay type: functional, cell-based; method in brief: as §1

Cc1nc(N)c2c(-c3ccccc3)cn([C@@H]3O[C@H](CO)[C@@H](O)[C@H]3O)c2n1
> 20 µM: IC50 [2] | IC50 [4] | IC50 [7] | IC50 [9] | IC50 [12] | IC50 [14] | IC50 [21] | IC50 [24] | IC50 [28]
inactive: Activity [1] | Activity [3] | Activity [8] | Activity [13] | Activity [15] | Activity [16] | Activity [19] | Activity [20] | Activity [22] | Activity [23] | Activity [26] | Activity [27]
> 44 µM: EC50 [10] | CC50 [11] | EC50 [18] | CC50 [25]
> 100 µM: IC50 [5] | IC50 [6] | IC50 [17]

Nc1nc2c(c(-c3ccccc3)cn2[C@@H]2O[C@H](CO)[C@@H](O)[C@H]2O)c(=O)[nH]1
> 100 µM: IC50 [5] | IC50 [6] | IC50 [21] | IC50 [24]
> 20 µM: IC50 [2] | IC50 [4] | IC50 [7] | IC50 [9] | IC50 [12] | IC50 [14] | IC50 [17] | IC50 [28]
> 44 µM: EC50 [10] | CC50 [11] | EC50 [18] | CC50 [25]
inactive: Activity [1] | Activity [3] | Activity [8] | Activity [13] | Activity [15] | Activity [16] | Activity [19] | Activity [20] | Activity [22] | Activity [23] | Activity [26] | Activity [27]

Cc1nc(N)c2c(-c3cccs3)cn([C@@H]3O[C@H](CO)[C@@H](O)[C@H]3O)c2n1
> 100 µM: IC50 [5] | IC50 [6]
> 20 µM: IC50 [2] | IC50 [4] | IC50 [7] | IC50 [9] | IC50 [12] | IC50 [14] | IC50 [17] | IC50 [21] | IC50 [24] | IC50 [28]
> 44 µM: EC50 [10] | CC50 [11] | EC50 [18] | CC50 [25]
inactive: Activity [1] | Activity [3] | Activity [8] | Activity [13] | Activity [15] | Activity [16] | Activity [19] | Activity [20] | Activity [22] | Activity [23] | Activity [26] | Activity [27]

Cc1nc(N)c2c(-c3ccoc3)cn([C@@H]3O[C@H](CO)[C@@H](O)[C@H]3O)c2n1
> 44 µM: EC50 [10] | CC50 [11] | EC50 [18] | CC50 [25]
inactive: Activity [1] | Activity [3] | Activity [8] | Activity [13] | Activity [15] | Activity [16] | Activity [19] | Activity [20] | Activity [22] | Activity [23] | Activity [26] | Activity [27]
> 20 µM: IC50 [2] | IC50 [4] | IC50 [7] | IC50 [9] | IC50 [12] | IC50 [14] | IC50 [17] | IC50 [24] | IC50 [28]
> 100 µM: IC50 [5] | IC50 [6] | IC50 [21]

Cc1nc(N)c2c(-c3cc4ccccc4o3)cn([C@@H]3O[C@H](CO)[C@@H](O)[C@H]3O)c2n1
4.99 µM: IC50 [2]
6.14 µM: EC50 [10]
inactive: Activity [1] | Activity [3] | Activity [8] | Activity [13] | Activity [15] | Activity [16] | Activity [19] | Activity [20] | Activity [22] | Activity [23] | Activity [26] | Activity [27]
> 100 µM: IC50 [6]
39.1 µM: CC50 [25]
91.8 µM: IC50 [5]
6.31 µM: IC50 [28]
18.2 µM: EC50 [18]
> 20 µM: IC50 [4] | IC50 [9] | IC50 [12] | IC50 [17] | IC50 [21] | IC50 [24]
15.7 µM: IC50 [14]
13.1 µM: IC50 [7]
39.2 µM: CC50 [11]
